Experimental data: ChEMBL document CHEMBL1147439, “Synthesis and SAR evaluation of 1,2,4-triazoles as A(2A) receptor antagonists” (Bioorg Med Chem Lett, 2004)

What was measured:
Adenosine receptor A1 = target: T1, Adenosine receptor A1 (Homo sapiens, UniProt P30542); experiment: Binding affinity for human adenosine A1 receptor by displacement of [3H]DPCPX
T1 sequence (P30542 whole entry): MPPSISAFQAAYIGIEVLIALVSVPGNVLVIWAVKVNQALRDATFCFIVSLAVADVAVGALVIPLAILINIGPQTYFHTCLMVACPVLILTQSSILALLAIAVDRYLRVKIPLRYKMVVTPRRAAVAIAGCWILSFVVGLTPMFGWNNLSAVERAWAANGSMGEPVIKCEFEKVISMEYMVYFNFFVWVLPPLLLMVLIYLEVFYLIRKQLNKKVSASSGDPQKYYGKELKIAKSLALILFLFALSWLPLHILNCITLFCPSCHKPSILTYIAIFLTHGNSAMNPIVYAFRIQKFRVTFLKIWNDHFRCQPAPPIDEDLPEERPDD
Summary of the method: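 Membranes from cells expressing recombinant human A1 receptor, pre-mixed with adenosine deaminase and SPA beads. Labelled with [3H]DPCPX (0.6 nM final) against 10 concentrations of competitor or buffer. Buffer: Tris-HCl 50 mM pH 7.4, NaCl 120 mM, KCl 5 mM, CaCl2 2 mM, MgCl2 10 mM. Xanthine amine congener defined non-specific binding. Incubated 60 min at room temperature, centrifuged, scintillation counted. Duplicates, at least two experiments; Ki given as mean.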

Adenosine receptor A2a [1] = target: T2, Adenosine receptor A2a (Homo sapiens, UniProt P29274); experiment: Binding affinity towards human recombinant adenosine A2A receptor by displacement of [3H]SCH-58261 radioligand.
[2] = pKa value was determined; type: physicochemical
[3] = Medium permeability in parallel artificial membrane permeation assay; high; type: functional
Adenosine receptor A2a [4] = target: Adenosine receptor A2a (Rattus norvegicus, UniProt P30543); experiment: Binding affinity for rat adenosine A2A receptor by displacement of [3H]SCH-58261
[5] = Medium permeability in parallel artificial membrane permeation assay; medium; type: functional
Adenosine receptor A2a [6] = target: T2, Adenosine receptor A2a; experiment: Binding affinity for human adenosine A2A receptor by displacement of [3H]SCH-58,261; inactive

Sequence of Adenosine receptor A2a (Rattus norvegicus, UniProt P30543) (P30543 whole entry): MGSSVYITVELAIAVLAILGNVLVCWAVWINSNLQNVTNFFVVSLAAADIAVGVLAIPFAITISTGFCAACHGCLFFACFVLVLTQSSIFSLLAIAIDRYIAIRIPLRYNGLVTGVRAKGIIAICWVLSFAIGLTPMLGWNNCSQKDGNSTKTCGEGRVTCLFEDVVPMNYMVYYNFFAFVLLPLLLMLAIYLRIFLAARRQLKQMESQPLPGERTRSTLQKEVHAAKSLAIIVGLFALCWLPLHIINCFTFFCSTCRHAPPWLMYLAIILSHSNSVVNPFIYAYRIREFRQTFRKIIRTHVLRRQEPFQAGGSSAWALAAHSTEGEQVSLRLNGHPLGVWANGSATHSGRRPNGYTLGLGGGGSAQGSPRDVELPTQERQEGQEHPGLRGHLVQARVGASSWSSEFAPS
T2 sequence (P29274 whole entry): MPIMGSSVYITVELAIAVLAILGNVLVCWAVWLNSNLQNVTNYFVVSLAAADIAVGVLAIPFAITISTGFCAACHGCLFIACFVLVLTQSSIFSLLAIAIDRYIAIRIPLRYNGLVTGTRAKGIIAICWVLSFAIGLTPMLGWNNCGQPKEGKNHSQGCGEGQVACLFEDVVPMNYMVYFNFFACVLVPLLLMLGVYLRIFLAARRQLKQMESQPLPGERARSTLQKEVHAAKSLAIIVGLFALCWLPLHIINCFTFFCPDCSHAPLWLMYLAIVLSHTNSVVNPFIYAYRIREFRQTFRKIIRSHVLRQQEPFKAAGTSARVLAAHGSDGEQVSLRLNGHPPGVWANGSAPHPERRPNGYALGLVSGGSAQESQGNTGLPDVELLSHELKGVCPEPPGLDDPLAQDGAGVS

In the case of `Cn1nc(-c2ccc(N=[N+]=[N-])cc2)nc1-c1cccc(CN2CC=CC2)c1`, the Ki (Adenosine receptor A1) is reported as 7300 nM and the Ki (Adenosine receptor A2a [1]) is reported as 400 nM.
With `Clc1ccc(Cc2nnc(C3CCCNC3)[nH]2)cc1Cl` (configuration not stated) the Ki (Adenosine receptor A2a [1]) was greater than 5200 nM.
Work on `S/C(Cc1ccccc1)=N\N=C\c1cnc2ccccc2c1` yielded a Ki (Adenosine receptor A2a [1]) of 2000 nM.
`COc1ccc(O)c(/C=N/N=C(\S)Cc2ccccc2)c1` gave a pKa [2] of 6.6 and a Ki (Adenosine receptor A2a [1]) of 20 nM.
Compound `S/C(Cc1ccccc1)=N\N=C\c1cccnc1` has a Ki (Adenosine receptor A2a [1]) of 5 nM.
In the case of `COc1cccc(-c2nnc(Cc3ccc(Cl)c(Cl)c3)[nH]2)c1OC`, the Ki (Adenosine receptor A2a [1]) is reported as 90 nM.
With `COc1cccc(-c2n[nH]c(Cc3cccc(F)c3F)n2)c1` the Activity [3] was 3.8 10e-6·s cm-1, the Ki (Adenosine receptor A1) was 900 nM and the Ki (Adenosine receptor A2a [4]) was 40 nM. It also gave a Ki (Adenosine receptor A2a [1]) of 20 nM.
With `COc1cccc(/C=N/N=C(\S)Cc2ccccc2)c1O` the Ki (Adenosine receptor A2a [1]) was 4700 nM.
For `COc1cccc(-c2n[nH]c(Cc3cccc(Br)c3)n2)c1`, the Activity [3] was 1.9 10e-6·s cm-1, the Ki (Adenosine receptor A1) was 100 nM and the Ki (Adenosine receptor A2a [4]) was 40 nM. It also gave a Ki (Adenosine receptor A2a [1]) of 10 nM.
With `COc1cccc(O)c1/C=N/N=C(\S)Cc1ccccc1` the Ki (Adenosine receptor A2a [1]) was greater than 5200 nM.
`COc1cccc(-c2n[nH]c(CC3CCCCC3)n2)c1` gave a Ki (Adenosine receptor A2a [1]) of 700 nM.
`COc1cc(/C=N/N=C(\S)Cc2ccccc2)c(O)c(OC)c1` showed a Ki (Adenosine receptor A2a [1]) of 4200 nM.
With `COc1cccc(-c2n[nH]c(Cc3ccc4ccccc4c3)n2)c1` the Ki (Adenosine receptor A1) was 2500 nM, the Ki (Adenosine receptor A2a [4]) was 400 nM and the Activity [5] was 0.3 10e-6·s cm-1. It also gave a Ki (Adenosine receptor A2a [1]) of 100 nM.
In the case of `S/C(Cc1ccccc1)=N\N=C\c1ccc2ccccc2n1`, the Ki (Adenosine receptor A2a [1]) is reported as 1200 nM.
With `COc1cccc(-c2n[nH]c(CCc3ccc(Cl)c(Cl)c3)n2)c1` the Ki (Adenosine receptor A1) was 1800 nM and the Ki (Adenosine receptor A2a [1]) was 1000 nM.
Work on `COc1cccc(-c2nnc(Cc3ccc(F)c(F)c3)[nH]2)c1` yielded a Ki (Adenosine receptor A2a [1]) of 70 nM.
Compound `S/C(Cc1ccccc1)=N\N=C\c1ccccc1` has a Ki (Adenosine receptor A2a [1]) greater than 5200 nM.
For `c1cc(CN2CCCC2)cc(-c2n[nH]c(-c3ccc4c(c3)OCCO4)n2)c1`, the Ki (Adenosine receptor A1) was 7600 nM and the Ki (Adenosine receptor A2a [1]) was 1000 nM.
For `Oc1ccccc1-c1n[nH]c(-c2ccccc2)n1`, the Ki (Adenosine receptor A2a [1]) was 700 nM.
Compound `COc1cccc(-c2n[nH]c(Cc3ccc(Cl)c(Cl)c3)n2)c1` has a Ki (Adenosine receptor A1) of 1900 nM and a Ki (Adenosine receptor A2a [1]) of 40 nM.
With `COc1cccc(-c2nnc(CN3CCCCC3)[nH]2)c1` the Ki (Adenosine receptor A2a [1]) was greater than 5200 nM.
`COc1cccc(-c2n[nH]c(Cc3ccccc3Br)n2)c1` showed a Ki (Adenosine receptor A2a [1]) of 20 nM.
`COc1cccc(-c2n[nH]c(Cc3cccc([N+](=O)[O-])c3)n2)c1` showed a Ki (Adenosine receptor A2a [1]) of 80 nM.
`S/C(Cc1ccccc1)=N\N=C\c1ccccn1` gave a Ki (Adenosine receptor A2a [1]) of 100 nM.
`COc1ccc(O)c(/C=N/NS(=O)(=O)Cc2ccccc2)c1` gave a pKa [2] of 6.5.
In the case of `COc1cccc(-c2nc(Cc3ccc(C)c(C)c3)n[nH]2)c1`, the Activity [3] is reported as 0.9 10e-6·s cm-1, the Ki (Adenosine receptor A1) is reported as 1700 nM and the Ki (Adenosine receptor A2a [4]) is reported as 90 nM. It also gave a Ki (Adenosine receptor A2a [1]) of 20 nM.
With `Oc1ccc(OC(F)(F)F)cc1/C=N/N=C(\S)Cc1ccccc1` the Ki (Adenosine receptor A2a [1]) was 1400 nM.
`COc1ccc(/C=N/N=C(\S)Cc2ccccc2)c(O)c1` showed a Ki (Adenosine receptor A2a [1]) of 100 nM.
With `Cc1ccc(O)c(C2=NN(C(=S)Cc3ccccc3)CC2)c1` the Ki (Adenosine receptor A2a [6]) was greater than 5200 nM.
`COc1ccc(O)c(/C=N/NC(=O)Cc2ccccc2)c1` gave a pKa [2] of 2.9.
Work on `Clc1ccc(Cc2n[nH]c(-c3ccc4c(c3)OCO4)n2)cc1Cl` yielded a Ki (Adenosine receptor A2a [1]) of 100 nM.
With `COc1cccc(-c2nnc(-c3ccc(Cl)c(Cl)c3)[nH]2)c1` the Ki (Adenosine receptor A1) was 6100 nM and the Ki (Adenosine receptor A2a [1]) was 700 nM.
`Clc1ccc(Cc2nnc(-c3cnccn3)[nH]2)cc1Cl` gave a Ki (Adenosine receptor A2a [1]) of 60 nM.
With `O=[N+]([O-])c1ccc(O)c(/C=N/N=C(\S)Cc2ccccc2)c1` the Ki (Adenosine receptor A2a [1]) was 10 nM.
